Assay outcomes deposited in PubChem by several laboratories.
Glyco luc inh: N-linked glycosylation inhibition | D54 ERlucT glycosylation luciferase reporter, 24 h; percent of 100 nM tunicamycin response | reporter increase, % at 12.5 µM | 0.23% of 360,000 active | AID 588692;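 active = mean luciferase reporter signal, scaled so untreated is 0 and the glycosylation-blocking control 100, at or above a set limit in every replicate; inconclusive = mean reaches the limit but not every replicate does; inactive = mean below the limit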;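 also: luciferase carries N-glycosylation sites so blocking glycosylation raises the light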
ALR H2O2 inh: human ALR oxidase inhibition via reduced H2O2. P55789. purified ALR, DTT oxidation, H2O2 HRP-luminol luminescence. inhibition, % (no concentration beside the values). 3.8% of 290,000 active. AID 485317;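 active = mean replicate inhibition above about 79%, with every replicate also reaching it, limit read from the data; inconclusive = only one of the two criteria met; inactive = mean below limit and not every replicate reaching it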
Target sequence (P55789 whole entry, looked up): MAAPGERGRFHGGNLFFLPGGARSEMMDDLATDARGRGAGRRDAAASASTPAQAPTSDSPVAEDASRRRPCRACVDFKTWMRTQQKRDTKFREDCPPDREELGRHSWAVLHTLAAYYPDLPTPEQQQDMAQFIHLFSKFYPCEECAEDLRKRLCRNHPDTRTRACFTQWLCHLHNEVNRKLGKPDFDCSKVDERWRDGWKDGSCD
T cell modulator: modulates CD8 T cell binding to vesicles; 0.068% of 330,000 active; 2C CD8+ T cell-vesicle binding, flow cytometry; stronger effect = lower value; AID 2052; response (vesicle binding), % at 7 µM;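 active = response, share of CD8 T cells binding vesicles, and their 90th percentile fluorescence all below set limits, cut at about 80% in these data, passing the limit was not always enough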;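 also: values below 100% mean blocked vesicle binding to the CD8+ T cells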
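material = purified 2C TCR transgenic mouse naive CD8+ T cells | controls = Unloaded micro-vesicles (low), QL9 vesicles with 0.7% DMSO (high) | detection = cytometric PE anti-B7-1 and Alexa647 anti-CD8 signals after 1% paraformaldehyde fixation | incubation = binding step 1.5 h, 37 °C, antibody labelling 20 min, ice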
A number is an active result. The sample as a whole holds a higher share of hits than the screen did.

Results for CCN(CC)c1ccc(CN(C(=O)c2cccs2)C2CCS(=O)(=O)C2)cc1 (stereo not given) ?
Glyco luc inh: inactive; ALR H2O2 inh: 99; T cell modulator: inactive

Results for COc1ccc(S(=O)(=O)N2CCCCC2)cc1C(=O)N1CCCCCC1 ?
Glyco luc inh: inactive; T cell modulator: inactive

How did Cc1ccc(NC(=O)CSc2nnc(-c3cnccn3)n2C)cc1C do in these assays?
Glyco luc inh: inactive; ALR H2O2 inh: inactive; T cell modulator: inactive

How did Cn1c(-c2ccccc2)cnc1SCC(=O)N1CCCCC1 do in these assays?
Glyco luc inh: inactive; ALR H2O2 inh: 99.9; T cell modulator: inactive

How did CC(C)NC(=O)c1ccc(CSCc2ccccc2Cl)o1 do in these assays?
Glyco luc inh: inactive; ALR H2O2 inh: 99; T cell modulator: inactive

How did CC1CN(C(=O)CSc2nc(N)c(NC(=O)c3ccc(C(F)(F)F)cc3)c(=O)[nH]2)CC(C)O1 (stereo not given) do in these assays?
Glyco luc inh: inactive

How did S=c1[nH]cnc2scc(-c3ccc(Br)cc3)c12 do in these assays?
Glyco luc inh: inactive; ALR H2O2 inh: inactive; T cell modulator: inactive

How did CCc1nnc(NC(=O)CSc2nc(C)cs2)s1 do in these assays?
Glyco luc inh: inactive; ALR H2O2 inh: inactive; T cell modulator: inactive

Results for CCN(c1ccccc1)S(=O)(=O)c1ccc(Cl)c(NC(=O)CNCc2ccccc2OC)c1 ?
Glyco luc inh: inactive; ALR H2O2 inh: inactive; T cell modulator: inactive

What do the screens show for `COc1ccc(/C=C(\C#N)C(=O)OCC(=O)NCc2ccco2)cc1`?
Glyco luc inh: inactive; ALR H2O2 inh: inactive; T cell modulator: inactive

How did Cc1cccc(-n2c(O)c(/C=N/NC(=O)c3ccccc3Cl)c3ccccc3c2=O)n1 do in these assays?
Glyco luc inh: inactive; ALR H2O2 inh: 96; T cell modulator: inactive

How did CN(C)c1ccc(/C=N/NS(=O)(=O)c2ccc(Br)cc2)cc1 do in these assays?
Glyco luc inh: inactive; ALR H2O2 inh: 90; T cell modulator: inactive

What do the screens show for `CN(C(=O)COC(=O)/C=C/c1ccc(C(F)(F)F)cc1)C1CCS(=O)(=O)C1` (stereo not given)?
Glyco luc inh: inactive; ALR H2O2 inh: inactive; T cell modulator: inactive

What do the screens show for `CCCCNC(=O)CSc1nc2ccc(Nc3nc(N4CCOCC4)nc(N4CCOCC4)n3)cc2s1`?
Glyco luc inh: inactive; ALR H2O2 inh: inactive; T cell modulator: inactive

How did CN(NC(=O)NN(C)C(=O)c1ccccc1)C(=O)c1ccccc1 do in these assays?
Glyco luc inh: inactive

Results for Cc1cc(C)cc(CC(=O)N2CCC2(C)C(=O)NS(=O)(=O)c2ccc(C#N)cc2)c1 (stereo not given) ?
Glyco luc inh: inactive

What do the screens show for `Cc1ccc(S(=O)(=O)OCCC2=CC(=O)CCN2Cc2ccccc2)cc1`?
Glyco luc inh: inactive; ALR H2O2 inh: inactive; T cell modulator: inactive

Results for COc1ccc(-c2cc3cc(-c4cc(OC)c(OC)c(OC)c4)ccc3o2)cc1 ?
Glyco luc inh: inactive; ALR H2O2 inh: inactive; T cell modulator: inactive

Results for CCOc1cc(NC2CS(=O)(=O)CC2O)c(OCC)cc1NC(=O)c1ccccc1 (stereo not given) ?
Glyco luc inh: inactive; ALR H2O2 inh: 89; T cell modulator: inactive

Results for N=C1/C(=C/c2ccc(OC(=O)c3ccco3)cc2)C(=O)N=C2SC=CN12 ?
Glyco luc inh: inactive; ALR H2O2 inh: 98; T cell modulator: inactive

How did C/C(=N\NC(=O)c1csc2ccccc12)c1ccc(O)cc1 do in these assays?
Glyco luc inh: inactive; ALR H2O2 inh: 100; T cell modulator: inactive

Results for COc1c(C)cc(C(=O)C2CCCN(C(=O)CCCn3cncn3)C2)cc1C (stereo not given) ?
Glyco luc inh: inactive; ALR H2O2 inh: inactive; T cell modulator: inactive

Results for O=C(/C=C/c1cccs1)N1CCCCC1 ?
Glyco luc inh: inactive; ALR H2O2 inh: inactive; T cell modulator: inactive

What do the screens show for `CCCCCCC[C@@H](C/C=C/CCC(=O)N(C)C/C(=C/Cl)C/C(=C\C(=O)N1C[C@H](O)CC1=O)OC)OC`?
Glyco luc inh: inactive; T cell modulator: inactive

What do the screens show for `CN(NC1CC(=O)N(c2ccccc2)C1=O)c1ccccc1` (stereo not given)?
Glyco luc inh: inactive; ALR H2O2 inh: 97; T cell modulator: inactive

Results for CN1OC[C@@H]2CN(Cc3ccc(Cl)cc3)[C@H](c3cccc(Br)c3)C[C@@H]21 ?
Glyco luc inh: inactive

Results for CCOc1ccc(/C=N/N2CCN(Cc3ccccc3)CC2)cc1 ?
Glyco luc inh: inactive; T cell modulator: inactive

What do the screens show for `Cc1ccc(CNc2ccc3c(c2)nc(C)n3C)cc1`?
Glyco luc inh: inactive; T cell modulator: inactive

Results for C=CCn1cc(C(=O)N2CCN(C)CC2)c(=O)c2cc(S(=O)(=O)N(CC)CC)ccc21 ?
Glyco luc inh: inactive; ALR H2O2 inh: inactive; T cell modulator: inactive

How did COc1ccc(NC(=O)COC(=O)CCOc2ccccc2C)cc1Cl do in these assays?
Glyco luc inh: inactive; ALR H2O2 inh: 98; T cell modulator: inactive

What do the screens show for `O=C(NCCCn1ccnc1)C(=O)NCC(c1cccnc1)N1CCN(c2ccccc2)CC1` (stereo not given)?
Glyco luc inh: inactive; ALR H2O2 inh: 98.9; T cell modulator: inactive

What do the screens show for `C/C(=N\NC(=O)CSc1nc2ccccc2o1)c1cccc(O)c1`?
Glyco luc inh: inactive; T cell modulator: inactive

What do the screens show for `CN1C(=O)C(=C2CCCCCC2)SC1=S`?
Glyco luc inh: inactive; ALR H2O2 inh: inactive; T cell modulator: inactive

What do the screens show for `CCOC(=O)N1CCN(C(=O)CSCC(=O)Nc2nc(-c3ccc(OC)cc3)cs2)CC1`?
Glyco luc inh: inactive; ALR H2O2 inh: 99; T cell modulator: inactive

What do the screens show for `Cc1ccc(C)c(NC(=O)CSc2n[nH]c(-c3ccncc3)n2)c1`?
Glyco luc inh: inactive; ALR H2O2 inh: inactive; T cell modulator: inactive

Results for CCOC(=O)C1(CCCc2ccccc2)CCN(C(=O)Cn2nc(C)nc2C)CC1 ?
Glyco luc inh: inactive; T cell modulator: inactive

How did O=C(Nc1cccc([N+](=O)[O-])c1)c1cnccn1 do in these assays?
Glyco luc inh: inactive; ALR H2O2 inh: inactive; T cell modulator: inactive

What do the screens show for `O=C(Nc1ccc(F)c(Cl)c1)c1cc(C2CCCCN2C(=O)c2cccs2)on1` (stereo not given)?
Glyco luc inh: inactive

How did COc1ccc(Oc2ccc3c(C(F)(F)F)cc(C(F)(F)F)nc3n2)cc1 do in these assays?
Glyco luc inh: inactive; ALR H2O2 inh: inactive; T cell modulator: inactive

How did COc1ccc(Br)cc1C=NNS(=O)(=O)c1ccc(C)cc1 do in these assays?
Glyco luc inh: inactive

How did S=C(NC1CC1)N1CCN(c2ccc(Cl)cc2)CC1 do in these assays?
Glyco luc inh: inactive; ALR H2O2 inh: 98; T cell modulator: inactive

Results for CCOC(=O)C1CCCN(C(=O)CSc2ccc(NC(C)=O)cc2)C1 (stereo not given) ?
Glyco luc inh: inactive; T cell modulator: inactive

Results for COc1ccc(OCc2nnc(SCC(=O)Nc3cccc(C(C)=O)c3)o2)cc1 ?
Glyco luc inh: inactive; ALR H2O2 inh: 99; T cell modulator: inactive

How did CC(NC(=O)c1ccco1)c1nc(-c2ccccc2Cl)no1 (stereo not given) do in these assays?
Glyco luc inh: inactive; ALR H2O2 inh: inactive; T cell modulator: inactive

Results for Cc1sc2nc(CN3CCC(C)CC3)nc(Cl)c2c1C ?
ALR H2O2 inh: 97; T cell modulator: inactive

Results for COc1ccccc1CNc1ccc(N2CCOCC2)c(C(=O)O)c1 ?
Glyco luc inh: inactive; ALR H2O2 inh: 99; T cell modulator: inactive
